# Assay results reported in ChEMBL document CHEMBL4689842, “EUbOPEN Chemogenomics Library wave 1” (2021).
# Columns and labels:
# HEK-293T = assay: Multiplex assay against HEK293T; type: toxicity, cell-based; conditions: human;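 on Population Tubulin-Different-Phenotype (%): share of the cells with healthy nuclei that show this phenotype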
# Summary of the method: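 With compound added, live cells were imaged on a CQ1 microscope at 37°C and 5% CO2; staining with Hoechst33342, BioTracker Green Microtubule Cytoskeleton Dye, MitoTracker Red and Annexin V Alexa Fluor 680 had been done at seeding. The CellPathfinder machine-learning gating scheme split cells into Hoechst high-intensity objects or normal cells, normal cells into healthy, pyknosed or fragmented nuclei, and pyknosed cells into mitotic or apoptotic. The tubulin, mitochondrial-mass and membrane-permeability phenotypes are per cents of healthy-nucleus cells.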
# Fibroblast = assay: Incucyte cell viability with human fibroblast; type: toxicity, cell-based; conditions: 10 µM, compound concentration 10 uM; further: filed as whole numbers so only -1 and 0 and 1 occur
# [1] = 12 h, 1 µM, compound concentration 1 uM, replicate 1
# [2] = 12 h, 1 µM, compound concentration 1 uM, replicate 2
# [3] = 12 h, 10 µM, compound concentration 10 uM, replicate 1
# [4] = 12 h, 10 µM, compound concentration 10 uM, replicate 2
# [5] = 24 h, 1 µM, compound concentration 1 uM, replicate 1
# [6] = 24 h, 1 µM, compound concentration 1 uM, replicate 2
# [7] = 24 h, 10 µM, compound concentration 10 uM, replicate 1
# [8] = 24 h, 10 µM, compound concentration 10 uM, replicate 2
# [9] = 48 h, 1 µM, compound concentration 1 uM, replicate 1
# [10] = 48 h, 1 µM, compound concentration 1 uM, replicate 2
# [11] = 48 h, 10 µM, compound concentration 10 uM, replicate 1
# [12] = 48 h, 10 µM, compound concentration 10 uM, replicate 2
smiles,measurement,setting,value
CCCCN(CC)c1nc(C)nc2c1c(C)cn2-c1c(C)cc(C)cc1C.Cl,Population Apoptotic (%),HEK-293T; [1],49%
same,Population Fragmented Nuclei (%),HEK-293T; [1],15%
same,Population Healthy Nuclei (%),HEK-293T; [1],45%
same,Population Hoechst High Intensity Objects (%),HEK-293T; [1],16%
same,Population Membrane Permeable-Phenotype (%),HEK-293T; [1],5%
same,Population Mitochondria Different-Phenotype (%),HEK-293T; [1],79%
same,Population Mitotic Cells (%),HEK-293T; [1],50%
same,Population Normal (%),HEK-293T; [1],83%
same,Population Pyknosed Nuclei (%),HEK-293T; [1],39%
same,Population Tubulin-Different-Phenotype (%),HEK-293T; [1],32%
same,Total Cell Count,HEK-293T; [1],241
same,Population Apoptotic (%),HEK-293T; [2],11%
same,Population Fragmented Nuclei (%),HEK-293T; [2],5%
same,Population Healthy Nuclei (%),HEK-293T; [2],43%
same,Population Hoechst High Intensity Objects (%),HEK-293T; [2],1%
same,Population Membrane Permeable-Phenotype (%),HEK-293T; [2],6%
same,Population Mitochondria Different-Phenotype (%),HEK-293T; [2],11%
same,Population Mitotic Cells (%),HEK-293T; [2],88%
same,Population Normal (%),HEK-293T; [2],98%
same,Population Pyknosed Nuclei (%),HEK-293T; [2],51%
same,Population Tubulin-Different-Phenotype (%),HEK-293T; [2],17%
same,Total Cell Count,HEK-293T; [2],240
same,Population Apoptotic (%),HEK-293T; [3],59%
same,Population Fragmented Nuclei (%),HEK-293T; [3],13%
same,Population Hoechst High Intensity Objects (%),HEK-293T; [3],8%
same,Population Membrane Permeable-Phenotype (%),HEK-293T; [3],1%
same,Population Mitochondria Different-Phenotype (%),HEK-293T; [3],95%
same,Population Mitotic Cells (%),HEK-293T; [3],40%
same,Population Normal (%),HEK-293T; [3],91%
same,Population Pyknosed Nuclei (%),HEK-293T; [3],49%
same,Population Tubulin-Different-Phenotype (%),HEK-293T; [3],75%
same,Total Cell Count,HEK-293T; [3],236
same,Population Apoptotic (%),HEK-293T; [4],27%
same,Population Fragmented Nuclei (%),HEK-293T; [4],7%
same,Population Healthy Nuclei (%),HEK-293T; [4],37%
same,Population Hoechst High Intensity Objects (%),HEK-293T; [4],7%
same,Population Membrane Permeable-Phenotype (%),HEK-293T; [4],6%
same,Population Mitochondria Different-Phenotype (%),HEK-293T; [4],68%
same,Population Mitotic Cells (%),HEK-293T; [4],72%
same,Population Normal (%),HEK-293T; [4],92%
same,Population Pyknosed Nuclei (%),HEK-293T; [4],54%
same,Population Tubulin-Different-Phenotype (%),HEK-293T; [4],60%
same,Total Cell Count,HEK-293T; [4],211
same,Population Apoptotic (%),HEK-293T; [5],48%
same,Population Fragmented Nuclei (%),HEK-293T; [5],16%
same,Population Healthy Nuclei (%),HEK-293T; [5],41%
same,Population Hoechst High Intensity Objects (%),HEK-293T; [5],13%
same,Population Membrane Permeable-Phenotype (%),HEK-293T; [5],4%
same,Population Mitochondria Different-Phenotype (%),HEK-293T; [5],61%
same,Population Mitotic Cells (%),HEK-293T; [5],51%
same,Population Normal (%),HEK-293T; [5],86%
same,Population Pyknosed Nuclei (%),HEK-293T; [5],42%
same,Population Tubulin-Different-Phenotype (%),HEK-293T; [5],36%
same,Total Cell Count,HEK-293T; [5],247
same,Population Apoptotic (%),HEK-293T; [6],15%
same,Population Fragmented Nuclei (%),HEK-293T; [6],4%
same,Population Healthy Nuclei (%),HEK-293T; [6],61%
same,Population Hoechst High Intensity Objects (%),HEK-293T; [6],1%
same,Population Membrane Permeable-Phenotype (%),HEK-293T; [6],9%
same,Population Mitochondria Different-Phenotype (%),HEK-293T; [6],13%
same,Population Mitotic Cells (%),HEK-293T; [6],84%
same,Population Normal (%),HEK-293T; [6],98%
same,Population Pyknosed Nuclei (%),HEK-293T; [6],33%
same,Population Tubulin-Different-Phenotype (%),HEK-293T; [6],21%
same,Total Cell Count,HEK-293T; [6],308
same,Population Apoptotic (%),HEK-293T; [7],64%
same,Population Fragmented Nuclei (%),HEK-293T; [7],10%
same,Population Hoechst High Intensity Objects (%),HEK-293T; [7],9%
same,Population Membrane Permeable-Phenotype (%),HEK-293T; [7],1%
same,Population Mitochondria Different-Phenotype (%),HEK-293T; [7],95%
same,Population Mitotic Cells (%),HEK-293T; [7],35%
same,Population Normal (%),HEK-293T; [7],90%
same,Population Pyknosed Nuclei (%),HEK-293T; [7],37%
same,Population Tubulin-Different-Phenotype (%),HEK-293T; [7],89%
same,Population Apoptotic (%),HEK-293T; [8],29%
same,Population Fragmented Nuclei (%),HEK-293T; [8],4%
same,Population Healthy Nuclei (%),HEK-293T; [8],51%
same,Population Hoechst High Intensity Objects (%),HEK-293T; [8],6%
same,Population Membrane Permeable-Phenotype (%),HEK-293T; [8],4%
same,Population Mitochondria Different-Phenotype (%),HEK-293T; [8],73%
same,Population Mitotic Cells (%),HEK-293T; [8],70%
same,Population Normal (%),HEK-293T; [8],93%
same,Population Pyknosed Nuclei (%),HEK-293T; [8],44%
same,Population Tubulin-Different-Phenotype (%),HEK-293T; [8],81%
same,Total Cell Count,HEK-293T; [8],231
same,Population Apoptotic (%),HEK-293T; [9],43%
same,Population Fragmented Nuclei (%),HEK-293T; [9],20%
same,Population Healthy Nuclei (%),HEK-293T; [9],46%
same,Population Hoechst High Intensity Objects (%),HEK-293T; [9],12%
same,Population Membrane Permeable-Phenotype (%),HEK-293T; [9],2%
same,Population Mitochondria Different-Phenotype (%),HEK-293T; [9],26%
same,Population Mitotic Cells (%),HEK-293T; [9],56%
same,Population Normal (%),HEK-293T; [9],87%
same,Population Pyknosed Nuclei (%),HEK-293T; [9],32%
same,Population Tubulin-Different-Phenotype (%),HEK-293T; [9],22%
same,Total Cell Count,HEK-293T; [9],315
same,Population Apoptotic (%),HEK-293T; [10],15%
same,Population Fragmented Nuclei (%),HEK-293T; [10],7%
same,Population Healthy Nuclei (%),HEK-293T; [10],82%
same,Population Hoechst High Intensity Objects (%),HEK-293T; [10],3%
same,Population Membrane Permeable-Phenotype (%),HEK-293T; [10],4%
same,Population Mitochondria Different-Phenotype (%),HEK-293T; [10],8%
same,Population Mitotic Cells (%),HEK-293T; [10],84%
same,Population Normal (%),HEK-293T; [10],96%
same,Population Pyknosed Nuclei (%),HEK-293T; [10],10%
same,Population Tubulin-Different-Phenotype (%),HEK-293T; [10],17%
same,Total Cell Count,HEK-293T; [10],539
same,Population Apoptotic (%),HEK-293T; [11],49%
same,Population Fragmented Nuclei (%),HEK-293T; [11],13%
same,Population Healthy Nuclei (%),HEK-293T; [11],67%
same,Population Hoechst High Intensity Objects (%),HEK-293T; [11],9%
same,Population Membrane Permeable-Phenotype (%),HEK-293T; [11],3%
same,Population Mitochondria Different-Phenotype (%),HEK-293T; [11],74%
same,Population Mitotic Cells (%),HEK-293T; [11],50%
same,Population Normal (%),HEK-293T; [11],90%
same,Population Pyknosed Nuclei (%),HEK-293T; [11],19%
same,Population Tubulin-Different-Phenotype (%),HEK-293T; [11],70%
same,Total Cell Count,HEK-293T; [11],365
same,Population Apoptotic (%),HEK-293T; [12],36%
same,Population Fragmented Nuclei (%),HEK-293T; [12],7%
same,Population Healthy Nuclei (%),HEK-293T; [12],74%
same,Population Hoechst High Intensity Objects (%),HEK-293T; [12],2%
same,Population Membrane Permeable-Phenotype (%),HEK-293T; [12],0%
same,Population Mitochondria Different-Phenotype (%),HEK-293T; [12],54%
same,Population Mitotic Cells (%),HEK-293T; [12],63%
same,Population Normal (%),HEK-293T; [12],97%
same,Population Pyknosed Nuclei (%),HEK-293T; [12],18%
same,Population Tubulin-Different-Phenotype (%),HEK-293T; [12],67%
same,Total Cell Count,HEK-293T; [12],337
same,Growth Rate,"Fibroblast; 0 h, replicate number 1, timepoint 0 hours",1
same,Growth Rate,"Fibroblast; 6 h, replicate number 1, timepoint 6 hours",0
same,Growth Rate,"Fibroblast; 12 h, replicate number 1, timepoint 12 hours",0
same,Growth Rate,"Fibroblast; 18 h, replicate number 1, timepoint 18 hours",0
same,Growth Rate,"Fibroblast; 24 h, replicate number 1, timepoint 24 hours",0
